The text below walks through data of ChEMBL document CHEMBL3244063, “Pharmacology on rat ileum of certain 2-substituted 3-(dimethylamino)-5,6-dimethoxyindenes related to 5,6-(methylenedioxy)indene calcium antagonists” (1978).

Structures are written as SMILES. Activity calls are given as the source filed them. The calls are words filed in the database; no cut-off is given here.

Experiment [1] is filed under the species Rattus norvegicus. The experiment can be described thus: Antagonist activity at calcium channel in albino rat ileum assessed as inhibition of PGF-2alpha-induced spasmogenic action by measuring contraction of ileum at 10^-5 M preincubated for 3 mins followed by PGF-2alpha induction (reference value: 76 +/- 4%). Set-up: scale not given: the % may be the effect or the level left. The class given is tissue-based.

The species named for experiment [2] is Rattus norvegicus. The experiment can be described thus: Antagonist activity at calcium channel in albino rat ileum assessed as inhibition of acetylcholine-induced spasmogenic action by measuring contraction of ileum at 10^-4 acetylcholine induction (reference value: 80 +/- 5%). Set-up: scale not given: the % may be the effect or the level left. The class given is tissue-based.

The species entered for experiment [3] is Rattus norvegicus. The experiment can be described thus: Agonist activity at calcium channel in albino rat ileum assessed as induction of spasmogenic action by measuring contraction of ileum at 10^-3 M measured for 3 mins relative to acetylcholine. The format is tissue-based. In outline: (§1)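 Isolated rat ileum strips in an organ bath, with a separate strip for each compound and concentration. A control contraction to PGF2α (3 × 10⁻⁷ M bath) or acetylcholine (10⁻⁶ M bath) is recorded, and the bath is washed three times. Contraction during the 3-min test-compound incubation, before spasmogen is added, is expressed as percent of the control spasmogen response. Mean ± SEM of four experiments.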

Experiment [4] is filed under the species Rattus norvegicus. The experiment can be described thus: Agonist activity at calcium channel in albino rat ileum assessed as induction of spasmogenic action by measuring contraction of ileum at 10^-4 M measured for 3 mins relative to acetylcholine. The format is tissue-based. In outline: as §1
For experiment [5], the species on record is Rattus norvegicus. The experiment can be described thus: Agonist activity at calcium channel in albino rat ileum assessed as induction of spasmogenic action by measuring contraction of ileum at 10^-3 M measured for 3 mins relative to PGF-2alpha. The class given is tissue-based. In a few lines:
as §1

Experiment [6] is filed under the species Rattus norvegicus. The experiment can be described thus: Antagonist activity at calcium channel in albino rat ileum assessed as inhibition of PGF-2alpha-induced spasmogenic action by measuring contraction of ileum at 10^-6 M preincubated for 3 mins followed by PGF-2alpha induction (reference value: 76 +/- 4%). Set-up: scale not given: the % may be the effect or the level left. The format is tissue-based.

Experiment [7] is filed under the species Rattus norvegicus. The experiment can be described thus: Antagonist activity at calcium channel in albino rat ileum assessed as inhibition of acetylcholine-induced spasmogenic action by measuring contraction of ileum at 10^-3 acetylcholine induction (reference value: 80 +/- 5%). The class given is tissue-based. Set-up: scale not given: the % may be the effect or the level left.

The species entered for experiment [8] is Rattus norvegicus. The experiment can be described thus: Agonist activity at calcium channel in albino rat ileum assessed as induction of spasmogenic action by measuring contraction of ileum at 10^-4 M measured for 3 mins relative to PGF-2alpha. The class given is tissue-based. In a few lines:
as §1

Experiment [9] is filed under the species Rattus norvegicus. The experiment can be described thus: Antagonist activity at calcium channel in albino rat ileum assessed as inhibition of acetylcholine-induced spasmogenic action by measuring contraction of ileum at 10^-5 acetylcholine induction (reference value: 80 +/- 5%). Further details: scale not given: the % may be the effect or the level left. The class given is tissue-based.

The species named for experiment [10] is Rattus norvegicus. The experiment can be described thus: Agonist activity at calcium channel in albino rat ileum assessed as induction of spasmogenic action by measuring contraction of ileum at 10^-6 to 10^-5 M measured for 3 mins. The format is tissue-based. In outline:
as §1

The species entered for experiment [11] is Rattus norvegicus. The experiment can be described thus: Antagonist activity at calcium channel in albino rat ileum assessed as inhibition of PGF-2alpha-induced spasmogenic action by measuring contraction of ileum at 10^-4 M preincubated for 3 mins followed by PGF-2alpha induction (reference value: 76 +/- 4%). The format is tissue-based. Further details: scale not given: the % may be the effect or the level left.

Experiment [12] is filed under the species Rattus norvegicus. The experiment can be described thus: Antagonist activity at calcium channel in albino rat ileum assessed as inhibition of PGF-2alpha-induced spasmogenic action by measuring contraction of ileum at 10^-3 M preincubated for 3 mins followed by PGF-2alpha induction (reference value: 76 +/- 4%). The class given is tissue-based. Set-up: scale not given: the % may be the effect or the level left.

For experiment [13], the species on record is Rattus norvegicus. The experiment can be described thus: Antagonist activity at calcium channel in albino rat ileum assessed as inhibition of acetylcholine-induced spasmogenic action by measuring contraction of ileum at 10^-6 acetylcholine induction (reference value: 80 +/- 5%). The class given is tissue-based. Further details: scale not given: the % may be the effect or the level left.

The subject of a further experiment is Heart. The experiment can be described thus: Positive inotropic activity in perfused rabbit heart assessed as increase in force of contraction at 10^-6 M relative to control. The class given is functional, Oryctolagus cuniculus.

Regarding `CCCC1=Cc2cc(OC)c(OC)cc2C1N(C)C` (stereo not drawn), the Activity is 99.3% in the experiment listed under Rattus norvegicus [1]; 96.6% in the experiment listed under Rattus norvegicus [2]; 43.6% in the experiment listed under Rattus norvegicus [3]; 42.7% in the experiment listed under Rattus norvegicus [4]; 61.7% in the experiment filed under Rattus norvegicus [5]; 104% in the experiment listed under Rattus norvegicus [6]. Besides, the Activity in the experiment filed under Rattus norvegicus [7] amounted to 56.7%; in the experiment filed under Rattus norvegicus [8] it was 80.7%; in the experiment listed under Rattus norvegicus [9], 110%; in the experiment listed under Rattus norvegicus [11] it was 99.7%; in the experiment filed under Rattus norvegicus [12], 49.1%; in the experiment filed under Rattus norvegicus [13] it was 104%. Besides, the outcome in the experiment filed under Rattus norvegicus [10] was inactive.
For the compound `CCC1=Cc2cc(OC)c(OC)cc2C1N(C)C` (stereo not drawn), the Activity is 108% in the experiment listed under Rattus norvegicus [1]; 91.5% in the experiment filed under Rattus norvegicus [2]; 45.3% in the experiment listed under Rattus norvegicus [3]; 28.9% in the experiment filed under Rattus norvegicus [4]; 77.3% in the experiment listed under Rattus norvegicus [5]; 98.7% in the experiment listed under Rattus norvegicus [6]. The Activity in the experiment listed under Rattus norvegicus [7] was 51.3%; in the experiment filed under Rattus norvegicus [8], 74.7%; in the experiment listed under Rattus norvegicus [9], 105%; in the experiment filed under Rattus norvegicus [11] it was 110%; in the experiment listed under Rattus norvegicus [12] it was 62%; in the experiment listed under Rattus norvegicus [13], 105%. The outcome in the experiment filed under Rattus norvegicus [10] was inactive.
Turning to `CCCCC1=Cc2cc(OC)c(OC)cc2C1N(C)C` (stereo not drawn), the Activity in the experiment listed under Rattus norvegicus [1] came out at 91.1%; in the experiment filed under Rattus norvegicus [2], 78.6%; in the experiment listed under Rattus norvegicus [3] it was 46.7%; in the experiment filed under Rattus norvegicus [4], 25.3%; in the experiment listed under Rattus norvegicus [5], 58.1%; in the experiment listed under Rattus norvegicus [6], 101%. Also, the Activity in the experiment filed under Rattus norvegicus [7] amounted to 64.3%; in the experiment filed under Rattus norvegicus [8] it was 37.1%; in the experiment filed under Rattus norvegicus [9] it was 108%; in the experiment listed under Rattus norvegicus [11], 60.5%; in the experiment listed under Rattus norvegicus [12] it was 65.2%; in the experiment listed under Rattus norvegicus [13] it was 104%. Also, the result in the experiment listed under Rattus norvegicus [10] was inactive.
Consider `COc1cc2c(cc1OC)C(N(C)C)C(C)=C2` (stereo not drawn), for which the Activity in the experiment filed under Rattus norvegicus [1] worked out at 108%; in the experiment filed under Rattus norvegicus [2] it was 94.4%; in the experiment filed under Rattus norvegicus [3], 49.5%; in the experiment filed under Rattus norvegicus [4], 20.6%; in the experiment listed under Rattus norvegicus [5] it was 119%; in the experiment filed under Rattus norvegicus [6], 111%. Moreover, the Activity worked out at 64% in the experiment listed under Rattus norvegicus [7]; 59.8% in the experiment listed under Rattus norvegicus [8]; 113% in the experiment listed under Rattus norvegicus [9]; 113% in the experiment filed under Rattus norvegicus [11]; 124% in the experiment filed under Rattus norvegicus [12]; 113% in the experiment listed under Rattus norvegicus [13]. The result in the experiment listed under Rattus norvegicus [10] was inactive.
In the case of `CCCC1=Cc2cc3c(cc2C1N(C)C)OCO3.Cl` (stereo not drawn), the Activity in the experiment on Heart turned out to be 36%.
